Measured values collected from several papers.
Lines come from different studies, so protocols differ.
EGFR A750P/del747-749: Epidermal growth factor receptor (EGFR, Homo sapiens, UniProt P00533, A750P/del747-749)
EGFR G719S: Epidermal growth factor receptor (EGFR, Homo sapiens, UniProt P00533, G719S)
EGFR del747-750/T751S: Epidermal growth factor receptor (EGFR, Homo sapiens, UniProt P00533, del747-750/T751S)
EGFR del747-752/P753S: Epidermal growth factor receptor (EGFR, Homo sapiens, UniProt P00533, del747-752/P753S)
EGFR L858R/T790M: Epidermal growth factor receptor (EGFR, Homo sapiens, UniProt P00533, L858R/T790M)
EGFR del752-759: Epidermal growth factor receptor (EGFR, Homo sapiens, UniProt P00533, del752-759)
EGFR L861Q: Epidermal growth factor receptor (EGFR, Homo sapiens, UniProt P00533, L861Q)
EGFR L858R: Epidermal growth factor receptor (EGFR, Homo sapiens, UniProt P00533, L858R)
EGFR G719C: Epidermal growth factor receptor (EGFR, Homo sapiens, UniProt P00533, G719C)
EGFR: Epidermal growth factor receptor (EGFR, Homo sapiens, UniProt P00533)

| SMILES | target | effect on | technique | concentration | remaining binding |
| --- | --- | --- | --- | --- | --- |
| CNC(=O)Nc1ccc2c(c1)[C@@]1(CC2)OC(=O)N(CC(=O)N(Cc2ccc(F)cc2)[C@@H](C)C(F)(F)F)C1=O | EGFR A750P/del747-749 | cell-free assay | competition with immobilised ligand | 1 µM | 96% |
| C[C@@H]1CCN(c2nccc(-c3cnn4ncccc34)n2)C1 | EGFR G719S | binding |  | 1 µM | 74% |
| Cc1cnc(Nc2ccc(C(=O)N3CCC(N4CCCC4)CC3)cc2)nc1-c1cc2ccccc2s1 | EGFR del747-750/T751S | binding | competition with immobilised ligand | 1 µM | 97% |
| CS(=O)(=O)N1CCCC(NC(=O)[C@H](CCC2CCCCC2)NC(=O)c2ccc(CNc3ncnc4c3nnn4-c3ccccc3)cc2)C1 (stereo partly shown) | EGFR del747-752/P753S | cell-free assay | competition with immobilised ligand | 0.1 µM | 66% |
| O=C(NCCCN1CCOCC1)c1ccc(Nc2nccc(-c3cc4ccccc4s3)n2)cc1 | EGFR L858R/T790M | binding | competition with immobilised ligand | 1 µM | 75% |
| CN(C)c1ncc(F)c(-c2cnn3ncccc23)n1 | EGFR del752-759 | binding |  | 1 µM | 100% |
| CCS(=O)(=O)c1cc2cc(C[C@@](O)(CC(C)(C)c3ccc(F)cc3C(N)=O)C(F)(F)F)[nH]c2cn1 | EGFR del747-750/T751S | cell-free assay | competition with immobilised ligand | 1 µM | 93% |
| O=C(c1ccc(Nc2nccc(-c3cc4ccccc4s3)n2)cc1)N1CCC(N2CCCC2)CC1 | EGFR del747-752/P753S | binding | competition with immobilised ligand | 1 µM | 90% |
| COc1cnc(Nc2cccc(S(N)(=O)=O)c2)nc1N1CCN(c2ccccc2)CC1 | EGFR L861Q | binding | competition with immobilised ligand | 1 µM | 100% |
| CC1CCCN1c1nccc(-c2cnn3ncccc23)n1 (stereo not shown) | EGFR L858R | binding |  | 1 µM | 100% |
| CCOC(=O)c1cc2cc(-c3cc(C(=O)NCc4ccc(C(=O)O)cc4)nn3C)ccc2[nH]1 | EGFR G719C | cell-free assay | competition with immobilised ligand | 0.1 µM | 100% |
| c1cncc(-c2cccc(Nc3nccc(NC4CCCCC4)n3)c2)c1 | EGFR del752-759 | binding | competition with immobilised ligand | 10 µM | 69% |
| CN(CCCC(F)(F)F)c1nccc(-c2cnn3ncccc23)n1 | EGFR L858R | binding |  | 1 µM | 85% |
| CNC(=O)[C@@H]1CC[C@@H](n2c(-c3ccc4cnccc4c3)nc3ccc(C(=O)NCc4cccc(C(N)=O)c4)cc32)C1 | EGFR L861Q | binding | competition with immobilised ligand | 1 µM | 100% |
| O=C(NCCCN1CCOCC1)c1ccc(Nc2ncc(Cl)c(-c3ccc(Cl)s3)n2)cc1 | EGFR del752-759 | binding | competition with immobilised ligand | 1 µM | 92% |
| CCN1CCN(Cc2ccc(C(=O)Nc3ccc(C)c(Oc4ccc5c(c4)CC(=O)N5)c3)cc2C(F)(F)F)CC1 | Epidermal growth factor receptor (EGFR, Homo sapiens, UniProt P00533, T790M) | binding | competition with immobilised ligand | 1 µM | 83% |

| SMILES | target | effect on | technique | concentration | remaining binding |
| --- | --- | --- | --- | --- | --- |
| COc1cnc(Nc2cccc(S(N)(=O)=O)c2)nc1N1CCN(c2ccccc2)C(=O)C1 | EGFR G719S | binding | competition with immobilised ligand | 1 µM | 100% |
| COc1ccnn2ncc(-c3ccnc(N(C)C)n3)c12 | EGFR del752-759 | binding |  | 1 µM | 86% |
| Nc1ncc2c(n1)-c1c([nH]c3ccc(C#CC4CC4)cc13)CCCC2 | EGFR del752-759 | binding | competition with immobilised ligand | 1 µM | 100% |
| N[C@H]1CCN(c2nccc(-c3cnn4ncccc34)n2)C1 | EGFR L858R/T790M | binding |  | 1 µM | 89% |
| O=C(NCC1CCOCC1)c1n[nH]cc1NC(=O)c1c(F)cccc1F | EGFR del747-752/P753S | binding | competition with immobilised ligand | 1 µM | 100% |
| CCOCCn1cc(C(=O)Nc2ccc(-n3nc(-c4cccnc4)cc3C(F)(F)F)cn2)ccc1=O | EGFR del747-750/T751S | cell-free assay | competition with immobilised ligand | 1 µM | 100% |
| O=C(c1ccc(Nc2ncc(Cl)c(-c3cc4ccccc4s3)n2)cc1)N1CCC(N2CCCC2)CC1 | EGFR | binding | competition with immobilised ligand | 1 µM | 90% |
| F[C@@H]1CCN(c2nccc(-c3cnn4ncccc34)n2)C1 | EGFR del752-759 | binding |  | 1 µM | 100% |
| COc1ncc2cc3ccccc3nc2c1C#N | EGFR | cell-free assay | competition with immobilised ligand | 5 µM | 94% |
| Cn1nc(C(F)(F)F)cc1-c1cnc(N2CCc3cc(S(=O)(=O)Nc4c(F)cc(Cl)cc4F)cc(N4CCCC4=O)c32)nc1 | EGFR del747-752/P753S | cell-free assay | competition with immobilised ligand | 1 µM | 100% |
| O=C(c1ccc(Nc2ncc(Cl)c(-c3ccc(Cl)s3)n2)cc1)N1CCC(N2CCCC2)CC1 | EGFR L861Q | binding | competition with immobilised ligand | 1 µM | 100% |
| Cc1c(C(=O)O)cc(-c2ccc(C3CCNCC3)cc2)c2ccc(-c3ccc(C(F)(F)F)cc3)cc12 | EGFR L861Q | cell-free assay | competition with immobilised ligand | 1 µM | 100% |
| O=C(Nc1c[nH]nc1C(=O)NC1CCNCC1)c1cc(F)cc(F)c1 | EGFR A750P/del747-749 | binding | competition with immobilised ligand | 1 µM | 80% |
| Nc1cnc(N2CCc3cc(S(=O)(=O)Nc4c(F)cc(Cl)cc4F)cc(N4CCCC4=O)c32)nc1 | EGFR L858R | cell-free assay | competition with immobilised ligand | 1 µM | 85% |
| CN1CCN(c2ccc(Nc3nccc(-c4cccc([N+](=O)[O-])c4)n3)cc2C(F)(F)F)CC1 | EGFR G719C | binding |  | 10 µM | 69% |
